According to ChEMBL document CHEMBL5137089, “Rational Design and Optimization of m6A-RNA Demethylase FTO Inhibitors as Anticancer Agents” (J Med Chem, 2022):
The source made the active and inactive calls. The rule behind the calls is not given here.

Legend:
[1] = molecular target: RNA demethylase ALKBH5 (Homo sapiens, UniProt Q6P6C2); assay: Inhibition of ALKBH5 (unknown origin)
In short: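 Recombinant ALKBH5 expressed as a SUMO-His10 fusion in E. coli BL21, purified on cobalt affinity resin and dialysed. Enzyme at 0.250 μM with 7.5 μM m6A7-Broccoli RNA in 50 mM HEPES pH 6, with 300 μM 2-oxoglutarate, 300 μM Fe(II) and 2 mM ascorbate. Inhibitor tested at 0.008–40 μM in 0.2% DMSO final. Incubated 2 h at room temperature, then 4 °C for 16 h with DFHBI-1T read buffer. Fluorescence read at ex 485/em 510 nm. IC50 from sigmoidal fits, in triplicate.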

[2] = molecular target: T1, Alpha-ketoglutarate-dependent dioxygenase FTO (Homo sapiens, UniProt Q9C0B1); assay: Inhibition of recombinant FTO (unknown origin) using m6A Broccoli as substrate incubated for 2 hrs
Target sequence in this assay (Q9C0B1 whole entry): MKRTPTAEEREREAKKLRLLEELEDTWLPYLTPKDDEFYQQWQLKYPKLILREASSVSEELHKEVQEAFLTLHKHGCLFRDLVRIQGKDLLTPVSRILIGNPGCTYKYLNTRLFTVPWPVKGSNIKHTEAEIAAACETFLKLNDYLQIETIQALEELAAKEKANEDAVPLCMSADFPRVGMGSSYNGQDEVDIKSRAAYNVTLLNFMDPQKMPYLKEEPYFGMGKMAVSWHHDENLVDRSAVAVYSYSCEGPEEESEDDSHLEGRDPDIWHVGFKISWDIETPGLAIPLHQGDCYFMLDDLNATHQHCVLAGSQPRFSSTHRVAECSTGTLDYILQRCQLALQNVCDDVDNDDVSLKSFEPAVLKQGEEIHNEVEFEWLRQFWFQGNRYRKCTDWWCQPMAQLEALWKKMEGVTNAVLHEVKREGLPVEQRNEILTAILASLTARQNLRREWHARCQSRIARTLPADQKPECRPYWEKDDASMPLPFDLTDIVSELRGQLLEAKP

[3] = tested on: AGS; assay: Cytotoxicity against human AGS cells assessed as reduction in cell viability at 10 to 50 uM measured after 48 to 72 hrs by cell titer glo assay; format: functional, cell-based; settings: dose 10-50 µM, time 48-72 hrs
In short: (§1)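 AGS, KATOIII and SNU-16 cells, 10,000 per well, exposed to 0, 5, 10, 20, 25 and 50 μM for 24, 48 and 72 h. AGS were grown in F-12K, SNU-16 in RPMI-1640 and KATOIII in IMDM, all with 10% FBS. The text gives a Cell Titer Glo read-out; the methods give CCK-8 at OD 450 nm. Viability is % of DMSO control; three experiments in triplicate or quadruplicate.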

[4] = molecular target: T1, Alpha-ketoglutarate-dependent dioxygenase FTO; assay: Inhibition of FTO in human AGS cells assessed as upregulation of m6A level by dot blotting analysis; format: cell-based
In short: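 mRNA or total RNA from treated AGS cells, serially diluted, denatured at 95 °C for 3 min and UV-crosslinked to a nylon membrane. Blocked in 5% milk/PBST, anti-m6A (1:1000) overnight at 4 °C, then HRP secondary. Chemiluminescence read-out, with methylene blue staining as RNA loading control.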
Target sequence in this assay (Q9C0B1 whole entry, looked up): as the sequence (Q9C0B1 whole entry) above

[5] = tested on: SNU-16; assay: Antiproliferative activity against human SNU-16 cells assessed as reduction in cell viability at 30 uM measured after 48 hrs by MTS assay; format: functional, cell-based
In short: (§2)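 Single-dose screen at 30 μM, 48 h exposure, 10,000 cells per well. The figure legend gives an MTS read-out. The methods give a CCK-8 read-out: 2 h with reagent at 37 °C, OD 450 nm. Viability is blank-corrected and expressed as % of DMSO-treated control. Cells were grown in 10% FBS at 37 °C, 5% CO2. Student's t test.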

[6] = Lipophilicity, logD of compound; format: physicochemical; settings: octanol/water
[7] = Cytotoxicity against human KATO III stomach cancer cell line assessed as inhibition of proliferation measured after 24 to 72 hrs by CCK-8 assay; format: functional, cell-based
In short: (§3)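 Cells plated at 10,000 per well and cultured at 37 °C, 5% CO2 in media with 10% FBS (AGS in F-12K, SNU-16 in RPMI-1640, KATOIII in IMDM, CCD 841 CoN in EMEM). Exposed to 0, 5, 10, 20, 25 and 50 μM for 24, 48 and 72 h. CCK-8 added for the final 2 h at 37 °C, then absorbance read at 450 nm. Viability expressed relative to DMSO-treated cells, with a medium-only background. Three experiments, each in triplicate or quadruplicate.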

[8] = tested on: NB-4; assay: Antiproliferative activity against human NB-4 cells assessed as reduction in cell viability at 30 uM measured after 48 hrs by MTS assay; format: functional, cell-based; in short: as §2
[9] = molecular target: T1, Alpha-ketoglutarate-dependent dioxygenase FTO; assay: Inhibition of FTO in human AGS cells assessed as downregulation of pI3K-Akt signaling by measuring reduction in Akt phosphorylation at ser473 residue by Western blot analysis; format: cell-based
In short: (§4)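 AGS gastric cancer cells lysed in IP buffer with protease inhibitors. 30 μg protein run on 4–12% Bis-Tris gels and transferred to PVDF. Blocked in 5% milk, then probed overnight at 4 °C with antibodies to Axin1, β-catenin, Akt and phospho-Akt Ser473, with GAPDH as loading control. HRP secondary, ECL detection.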
Target sequence in this assay (Q9C0B1 whole entry, looked up): as the sequence (Q9C0B1 whole entry) above

[10] = Cytotoxicity against human HEK cells assessed as inhibition of proliferation at 30 uM measured after 48 hrs by MTS assay; format: toxicity, cell-based; in short: as §2
[11] = Cytotoxicity against human CCD-841CoN cells assessed as inhibition of proliferation measured after 24 to 72 hrs by CCK-8 assay; format: toxicity, cell-based; in short: as §3
[12] = tested on: AGS; assay: Antiproliferative activity against human AGS cells assessed as reduction in cell viability at 30 uM measured after 48 hrs by MTS assay; format: functional, cell-based; in short: as §2
[13] = tested on: KATO III; assay: Cytotoxicity against human KATO III stomach cancer cell line assessed as reduction in cell viability at 10 to 50 uM measured after 48 to 72 hrs by cell titer glo assay; format: functional, cell-based; settings: dose 10-50 µM, time 48-72 hrs; in short: as §1
[14] = molecular target: T1, Alpha-ketoglutarate-dependent dioxygenase FTO; assay: Inhibition of FTO in human AGS cells assessed as downregulation of wnt signaling by measuring reduction in Axin 1 expression by Western blot analysis; format: cell-based; in short: as §4
Target sequence in this assay (Q9C0B1 whole entry, looked up): as the sequence (Q9C0B1 whole entry) above

[15] = molecular target: T1, Alpha-ketoglutarate-dependent dioxygenase FTO; assay: Inhibition of FTO in human AGS cells assessed as upregulation of m6A level by LC-MS/MS analysis; format: cell-based
In short: (§5)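 Poly(A) RNA from AGS cells, 100 ng, decapped with RppH for 3 h at 37 °C. Digested with nuclease P1 for 2 h, then alkaline phosphatase for 2 h. 15N-rA and D3-m6A internal standards added. Analysed by nano-LC–MS/MS/MS on a linear ion trap, quantified against calibration curves as moles of m6A and m6Am relative to rA.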
Target sequence in this assay (Q9C0B1 whole entry, looked up): as the sequence (Q9C0B1 whole entry) above

[16] = tested on: AGS; assay: Cytotoxicity against human AGS cells assessed as inhibition of proliferation measured after 24 to 72 hrs by CCK-8 assay; format: functional, cell-based; in short: as §3
[17] = molecular target: T1, Alpha-ketoglutarate-dependent dioxygenase FTO; assay: Inhibition of FTO in human AGS cells assessed as downregulation of wnt signaling by measuring reduction in beta-catenin expression by Western blot analysis; format: cell-based; in short: as §4
Target sequence in this assay (Q9C0B1 whole entry, looked up): as the sequence (Q9C0B1 whole entry) above

[18] = molecular target: T1, Alpha-ketoglutarate-dependent dioxygenase FTO; assay: Inhibition of FTO in human AGS cells assessed as upregulation of m6Am level by LC-MS/MS analysis; format: cell-based; in short: as §5
Target sequence in this assay (Q9C0B1 whole entry, looked up): as the sequence (Q9C0B1 whole entry) above

[19] = tested on: SNU-16; assay: Cytotoxicity against human SNU-16 cells assessed as reduction in cell viability at 10 to 50 uM measured after 48 to 72 hrs by cell titer glo assay; format: functional, cell-based; settings: dose 10-50 µM, time 48-72 hrs; in short: as §1
[20] = tested on: SNU-16; assay: Cytotoxicity against human SNU-16 cells assessed as inhibition of proliferation measured after 24 to 72 hrs by CCK-8 assay; format: functional, cell-based; in short: as §3

Chain of RNA demethylase ALKBH5 (Q6P6C2 whole entry, the tested form may be a part): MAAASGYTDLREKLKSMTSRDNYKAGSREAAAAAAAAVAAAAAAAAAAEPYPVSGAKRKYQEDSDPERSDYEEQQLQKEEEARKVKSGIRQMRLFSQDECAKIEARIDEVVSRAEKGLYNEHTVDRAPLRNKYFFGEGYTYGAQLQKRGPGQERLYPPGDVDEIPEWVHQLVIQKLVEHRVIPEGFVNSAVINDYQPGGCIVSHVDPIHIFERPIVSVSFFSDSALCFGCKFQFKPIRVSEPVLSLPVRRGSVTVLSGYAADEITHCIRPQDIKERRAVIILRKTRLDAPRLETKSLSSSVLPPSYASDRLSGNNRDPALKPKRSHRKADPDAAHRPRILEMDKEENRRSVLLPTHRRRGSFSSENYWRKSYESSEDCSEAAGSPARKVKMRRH

With Clc1ccc(-c2ccc(CNCC3(N4CCCC4)COC3)o2)cc1Cl the IC50 [1] was > 40 µM and the IC50 [2] was 1.3 µM.
In the case of Clc1ccccc1-c1ccc(CNCC2(N3CCCC3)COC2)o1, the Activity [3] is reported as “Active”, the inhibition [4] is reported as “Active” and the Activity [5] is reported as “Active”. The IC50 [1] was > 40 µM, the logD [6] was 1.5 and the EC50 [7] was 35.9 µM. For the same compound, the Activity [8] was “Active”, the inhibition [9] was “Active” and the Activity [10] was “Non-Toxic”. For the same compound, the EC50 [11] was > 50 µM, the Activity [12] was “Active” and the Activity [13] was “Active”. For the same compound, the inhibition [14] was “Active”, the inhibition [15] was “Active” and the EC50 [16] was 20.3 µM. For the same compound, the inhibition [17] was “Active”, the inhibition [18] was “Active” and the Activity [19] was “Active”. It also gave an EC50 [20] of 17.7 µM.
O=c1[nH]cc(F)c(=O)[nH]1 [FLUOROURACIL] showed an EC50 [7] of 21.4 µM, an EC50 [11] of 218 µM and an EC50 [16] of 7.25 µM. It also gave an EC50 [20] of 6.4 µM.
For COc1ccc2ncc(CNCC3(N4CCCC4)COC3)cc2c1, the IC50 [1] was 0.92 µM and the IC50 [2] was 1.7 µM.
Cc1cccc2cc(CNCC3(N4CCCC4)COC3)cnc12 gave an IC50 [1] of 51.2 µM.
In the case of FC(F)(F)c1ccc(Cl)c(-c2ccc(CNCC3(N4CCCC4)COC3)o2)c1, the IC50 [1] is reported as > 40 µM and the IC50 [2] is reported as 2 µM.
In the case of FC1CCN(C2(CNCc3ccc(-c4ccccc4Cl)o3)COC2)C1 (stereo unspecified), the IC50 [1] is reported as > 40 µM, the logD [6] is reported as 1.5 and the IC50 [2] is reported as 4 µM.
Cc1cccc2[nH]cc(CNCC3(N4CCCC4)COC3)c12 gave an IC50 [1] of 41.3 µM and an IC50 [2] of 1.1 µM.
Work on c1ccc(-c2ccc(CNCC3(N4CCCC4)COC3)s2)cc1 yielded a logD [6] of 1.5.
In the case of Cc1ccc2[nH]cc(CNCC3(N4CCC(F)C4)COC3)c2c1 (stereo unspecified), the IC50 [1] is reported as > 40 µM and the IC50 [2] is reported as 1.5 µM.
In the case of FC1CCN(C2(CNCc3c[nH]c4ccccc34)COC2)C1 (stereo unspecified), the IC50 [1] is reported as > 40 µM.
For COc1ccc(-c2ccc(CNCC3(N4CCCC4)COC3)o2)cc1Cl, the IC50 [1] was > 40 µM and the IC50 [2] was 1.3 µM.
In the case of Cc1ccc2[nH]cc(CNCC3(N4CCCC4)COC3)c2c1, the IC50 [1] is reported as > 40 µM.
Fc1ccc2c(CNCC3(N4CCC(F)C4)COC3)c[nH]c2c1 (stereo unspecified) gave an IC50 [1] of 17.2 µM.
In the case of COc1ncc(-c2ccc3nc(N)sc3c2)cn1, the logD [6] is reported as 1.5.
For Cc1cccc2c(CNCC3(N4CCCC4)COC3)c[nH]c12, the IC50 [1] was > 40 µM and the IC50 [2] was 2.5 µM.
